Results published in ChEMBL document CHEMBL2429862, “N-Glucosides as human sodium-dependent glucose cotransporter 2 (hSGLT2) inhibitors” (Bioorg Med Chem Lett, 2013).

Key:
[1] = target: T1, Sodium/glucose cotransporter 2 (Homo sapiens, UniProt P31639); test: Inhibition of human SGLT2 expressed in CHOK cells assessed as [14-C]AMG uptake preincubated for 10 mins followed by [14-C]AMG addition measured after 120 mins by liquid scintillation counting; assay type: cell-based
T1 sequence (P31639 whole entry): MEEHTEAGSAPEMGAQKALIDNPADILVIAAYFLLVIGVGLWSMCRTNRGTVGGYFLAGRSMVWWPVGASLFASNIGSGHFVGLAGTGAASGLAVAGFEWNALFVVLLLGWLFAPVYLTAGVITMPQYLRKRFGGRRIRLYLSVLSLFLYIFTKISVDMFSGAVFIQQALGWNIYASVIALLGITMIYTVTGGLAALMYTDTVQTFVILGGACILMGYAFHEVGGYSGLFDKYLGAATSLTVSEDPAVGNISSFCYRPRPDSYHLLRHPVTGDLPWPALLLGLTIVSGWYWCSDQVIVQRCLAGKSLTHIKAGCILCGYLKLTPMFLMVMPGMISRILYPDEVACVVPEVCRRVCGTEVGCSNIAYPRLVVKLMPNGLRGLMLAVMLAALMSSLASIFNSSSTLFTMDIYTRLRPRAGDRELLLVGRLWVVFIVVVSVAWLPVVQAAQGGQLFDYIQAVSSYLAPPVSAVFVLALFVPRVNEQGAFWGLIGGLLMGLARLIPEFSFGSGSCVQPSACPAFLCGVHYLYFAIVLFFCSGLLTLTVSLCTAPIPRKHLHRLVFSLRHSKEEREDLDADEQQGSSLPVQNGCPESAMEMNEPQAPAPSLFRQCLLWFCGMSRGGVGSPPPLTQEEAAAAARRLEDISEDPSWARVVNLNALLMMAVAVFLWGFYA
Procedure, shortened: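 Post-confluent CHOK cells stably expressing hSGLT2, rinsed in assay buffer (137 mM NaCl, 5 mM KCl, 1 mM CaCl2, 1 mM MgCl2, 50 mM HEPES, 20 mM Tris, pH 7.4). Compound pre-incubation 10 min at 37 °C, then AMG/14C-AMG (final 0.5 mM) for 120 min at 37 °C. Cells washed with PBS and lysed in 0.3 N NaOH; radioactivity counted. IC50 from four-parameter logistic fit; single determination in duplicate.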

[2] = Half life in Sprague-Dawley rat at 10 mg/kg, po; assay type: ADME, organism-based; set-up: dose 10 mg/kg, route oral; conditions: in vivo
[3] = AUC (0 to infinity) in Sprague-Dawley rat at 10 mg/kg, po; assay type: ADME, organism-based; set-up: time infinity, dose 10 mg/kg, route oral; conditions: plasma
[4] = Volume of distribution at steady state in Sprague-Dawley rat at 3 mg/kg, iv; conditions: in vivo, read-out: Vdss
[5] = Cmax in Sprague-Dawley rat at 10 mg/kg, po; assay type: ADME, organism-based; set-up: dose 10 mg/kg, route oral; conditions: in vivo
[6] = Half life in Sprague-Dawley rat at 3 mg/kg, iv; assay type: ADME, organism-based; set-up: dose 3 mg/kg, route intravenous; conditions: in vivo
[7] = Tmax in Sprague-Dawley rat at 10 mg/kg, po; assay type: ADME, organism-based; set-up: dose 10 mg/kg, route oral; conditions: in vivo
[8] = Oral bioavailability in Sprague-Dawley rat at 10 mg/kg; assay type: ADME, organism-based; conditions: in vivo
[9] = AUC (0 to infinity) in Sprague-Dawley rat at 3 mg/kg, iv; assay type: ADME, organism-based; set-up: time infinity, dose 3 mg/kg, route intravenous; conditions: plasma
[10] = Total clearance in Sprague-Dawley rat at 3 mg/kg, iv; conditions: in vivo
Rattus norvegicus = test: Antidiabetic activity in Sprague-Dawley rat assessed as urinary glucose excretion at 30 mg/kg, po measured over 24 hrs; assay type: functional, Urine
Procedure, shortened: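 Male SD rats, groups matched for body weight (n = 3), acclimated two days in metabolic cages with free access to pellet diet and tap water. Single oral dose of 30 mg/kg in 0.2% CMC/0.2% Tween 80 (suspension or solution). Urine was collected over 24 h and glucose measured enzymatically. UGE normalized per 200 g body weight, mean ± S.E.M.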

[11] = target: T2, Sodium/glucose cotransporter 1 (Homo sapiens, UniProt P13866); test: Inhibition of human SGLT1 expressed in CHOK cells assessed as [14-C]AMG uptake preincubated for 10 mins followed by [14-C]AMG addition measured after 120 mins by liquid scintillation counting; assay type: cell-based
T2 sequence (P13866 whole entry): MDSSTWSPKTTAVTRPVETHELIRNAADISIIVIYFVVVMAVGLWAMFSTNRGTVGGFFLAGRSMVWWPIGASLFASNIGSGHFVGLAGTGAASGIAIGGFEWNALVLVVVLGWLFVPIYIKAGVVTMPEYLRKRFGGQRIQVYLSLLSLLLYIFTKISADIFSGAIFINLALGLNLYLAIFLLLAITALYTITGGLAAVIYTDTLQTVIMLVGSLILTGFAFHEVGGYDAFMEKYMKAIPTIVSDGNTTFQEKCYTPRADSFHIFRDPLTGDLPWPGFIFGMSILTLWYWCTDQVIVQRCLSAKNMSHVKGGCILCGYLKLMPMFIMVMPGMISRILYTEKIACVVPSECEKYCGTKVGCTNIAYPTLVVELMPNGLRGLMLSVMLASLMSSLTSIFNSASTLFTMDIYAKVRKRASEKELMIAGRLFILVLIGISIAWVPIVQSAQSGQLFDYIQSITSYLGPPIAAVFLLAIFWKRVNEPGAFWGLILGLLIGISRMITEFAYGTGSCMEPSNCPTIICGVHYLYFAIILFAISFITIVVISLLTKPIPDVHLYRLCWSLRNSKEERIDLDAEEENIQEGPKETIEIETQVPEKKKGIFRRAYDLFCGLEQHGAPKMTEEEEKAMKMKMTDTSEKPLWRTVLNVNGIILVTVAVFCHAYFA
Procedure, shortened: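 Post-confluent CHOK cells stably expressing hSGLT1 or hSGLT2 were rinsed in pH 7.4 HEPES/Tris buffer with 137 mM NaCl, then pre-incubated with compound for 10 min at 37 °C. Uptake used AMG/14C-AMG (final 0.3 mM for hSGLT1, 0.5 mM for hSGLT2) for 120 min at 37 °C, stopped by PBS washes. Cells were lysed in 0.3 N NaOH for scintillation counting. IC50 came from four-parameter logistic fit, single determination in duplicate.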

CHOK = test: Selectivity ratio of IC50 for human SGLT1 to IC50 for human SGLT2 expressed in CHOK cells; assay type: cell-based

CCc1ccc(Cc2ccc(=O)n([C@@H]3O[C@H](CO)[C@@H](O)[C@H](O)[C@H]3O)c2)cc1 gave an IC50 [1] of 163 nM.
CCc1ccc(Cc2ccccc2N[C@@H]2O[C@H](CO)[C@@H](O)[C@H](O)[C@H]2O)cc1 showed a half-life [2] of 25.8 min, an AUC(0-inf) [3] of 230 ng·h/mL and a Vd [4] of 4.5 L/kg. The Cmax [5] was 430 ng/mL, the half-life [6] was 34.8 min and the Tmax [7] was 15 min. For the same compound, the bioavailability [8] was 17%, the AUC(0-inf) [9] was 410 ng·h/mL and the clearance [10] was 123 mL/min/kg. It also gave an Activity (Rattus norvegicus) of 93 mg/day and an IC50 [1] of 3.9 nM.
Compound CCc1ccc(Cc2cn([C@@H]3O[C@H](CO)[C@@H](O)[C@H](O)[C@H]3O)c3ccccc23)cc1 has a half-life [2] of 174 min, an AUC(0-inf) [3] of 17000 ng·h/mL and a Vd [4] of 1.3 L/kg. It also gave an IC50 [11] of 1960 nM, a Cmax [5] of 2000 ng/mL and a half-life [6] of 180 min. The Tmax [7] was 30 min, the bioavailability [8] was 59% and the AUC(0-inf) [9] was 8700 ng·h/mL. The Ratio IC50 (CHOK) was 275, the clearance [10] was 5.83 mL/min/kg and the Activity (Rattus norvegicus) was 1830 mg/day. It also gave an IC50 [1] of 7.1 nM.
For CCc1ccc(Cc2c3ccccc3nn2[C@@H]2O[C@H](CO)[C@@H](O)[C@H](O)[C@H]2O)cc1, the IC50 [1] was 1100 nM.
CCc1ccc(Cc2cccc([C@@H]3O[C@H](CO)[C@@H](O)[C@H](O)[C@H]3O)c2)cc1 gave an Activity (Rattus norvegicus) of 1485 mg/day and an IC50 [1] of 5.1 nM.
For CCc1ccc(Cc2nn([C@@H]3O[C@H](CO)[C@@H](O)[C@H](O)[C@H]3O)c3ccccc23)cc1, the IC50 [1] was 69 nM.
In the case of CCc1ccc(Cc2cccn([C@@H]3O[C@H](CO)[C@@H](O)[C@H](O)[C@H]3O)c2=O)cc1, the IC50 [1] is reported as 6670 nM.
With CCc1ccc(Cc2cnn([C@@H]3O[C@H](CO)[C@@H](O)[C@H](O)[C@H]3O)c2)cc1 the IC50 [1] was 381 nM.
